Assay results reported in ChEMBL document CHEMBL4261529, “Rational design and optimization of selenophenes with basic side chains as novel potent selective estrogen receptor modulators (SERMs) for breast cancer therapy” (Medchemcomm, 2017).
pEC50, pIC50: −log10 of the molar value. Activity calls are given as the source filed them. No cut-off for these calls is given here.

Legend:
[1] = target: T1, Estrogen receptor (Homo sapiens) (UniProt P03372); test: Binding affinity to human ERalpha LBD expressed in Escherichia coli BL21(DE3) after 2 hrs by fluorescence tracer coumestrol based competitive fluorometric binding assay relative to 17beta-estradiol
T1 sequence (whole entry): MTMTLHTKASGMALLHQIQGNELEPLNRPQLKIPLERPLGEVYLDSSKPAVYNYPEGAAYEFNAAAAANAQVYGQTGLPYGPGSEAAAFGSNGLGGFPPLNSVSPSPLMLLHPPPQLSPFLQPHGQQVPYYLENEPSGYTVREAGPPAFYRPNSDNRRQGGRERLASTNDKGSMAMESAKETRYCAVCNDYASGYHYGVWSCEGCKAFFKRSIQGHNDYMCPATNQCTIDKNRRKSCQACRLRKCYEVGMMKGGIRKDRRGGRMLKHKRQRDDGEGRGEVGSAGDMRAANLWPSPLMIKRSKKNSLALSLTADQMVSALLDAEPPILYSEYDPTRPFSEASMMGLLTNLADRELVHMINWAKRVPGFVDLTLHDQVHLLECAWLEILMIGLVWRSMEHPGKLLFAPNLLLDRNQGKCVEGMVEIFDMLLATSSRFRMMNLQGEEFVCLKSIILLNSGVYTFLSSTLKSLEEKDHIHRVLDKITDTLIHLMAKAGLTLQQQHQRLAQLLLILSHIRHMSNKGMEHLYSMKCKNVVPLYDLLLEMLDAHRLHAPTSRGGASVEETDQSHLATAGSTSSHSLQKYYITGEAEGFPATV

[2] = target: T2, Estrogen receptor beta (Homo sapiens, UniProt Q92731); test: Binding affinity to human ERbeta LBD expressed in Escherichia coli BL21(DE3) after 2 hrs by fluorescence tracer coumestrol based competitive fluorometric binding assay relative to 17beta-estradiol
[3] = organism: Homo sapiens; test: Ratio of relative binding affinity for human ERalpha LBD to relative binding affinity to human ERbeta LBD
[4] = target: T3, Estrogen receptor (Homo sapiens, UniProt P03372); test: Antagonist activity at ERalpha (unknown origin) expressed in HEK293T cells assessed as inhibition of 17beta-estradiol stimulated transcriptional activity after 24 hrs by dual luciferase reporter gene assay; format: cell-based
T3 sequence (P03372 whole entry): T1 sequence (whole entry)

[5] = target: T2, Estrogen receptor beta; test: Antagonist activity at ERbeta (unknown origin) expressed in HEK293T cells assessed as inhibition of 17beta-estradiol stimulated transcriptional activity after 24 hrs by dual luciferase reporter gene assay relative to 17beta-estradiol; format: cell-based
Procedure, shortened: (§1)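 ERβ expression vector (100 ng) plus 300 ng 3×ERE-luciferase reporter, calcium phosphate transfection into HEK293T cells plated in phenol red-free DMEM with 10% FBS. Next day, treated in triplicate with increasing doses (up to 10–5 M). For antagonist mode, 10 nM estradiol was co-added. Luciferase read 24 h later.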

[6] = target: T2, Estrogen receptor beta; test: Antagonist activity at ERbeta (unknown origin) expressed in HEK293T cells assessed as inhibition of 17beta-estradiol stimulated transcriptional activity after 24 hrs by dual luciferase reporter gene assay; format: cell-based
Procedure, shortened: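 HEK293T cells kept in DMEM with 10% FBS, plated in phenol red-free DMEM/10% FBS. Calcium phosphate co-transfection with 300 ng 3×ERE-luciferase reporter and 100 ng ERβ expression vector. Next day, cells stimulated with 10 nM estradiol plus increasing compound doses (up to 10–5 M), in triplicate. Luciferase read after 24 h.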

[7] = system: MCF7; test: Antiproliferative activity against human MCF7 cells after 72 hrs by MTT assay; format: functional, cell-based; details: MCF7, 72 h
Procedure, shortened: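 MCF-7 (ATCC), kept in DMEM with 10% FBS, were treated in triplicate for 72 h. IC50 is the average of at least three independent experiments ± SD.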

[8] = target: T2, Estrogen receptor beta; test: Agonist activity at ERbeta (unknown origin) expressed in HEK293T cells assessed as transcriptional activity after 24 hrs by dual luciferase reporter gene assay relative to 17beta-estradiol; format: cell-based; procedure, shortened: as §1
[9] = target: T2, Estrogen receptor beta; test: Agonist activity at ERbeta (unknown origin) expressed in HEK293T cells assessed as transcriptional activity after 24 hrs by dual luciferase reporter gene assay; format: cell-based; procedure, shortened: as §1
[10] = target: T3, Estrogen receptor; test: Agonist activity at ERalpha (unknown origin) expressed in HEK293T cells assessed as transcriptional activity after 24 hrs by dual luciferase reporter gene assay; format: cell-based
[11] = system: MCF7; test: Antiproliferative activity against human MCF7 cells at 50 uM after 5 days in presence of 10 nM 17beta-estradiol by MTT assay; format: functional, cell-based
Procedure, shortened: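 MCF-7 cells were given 50 μM compound with or without 10 nM E2 and cultured 5 days. Viability was expressed relative to untreated cells set at 100%. Mean of three separate experiments ± range.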

T2 sequence (Q92731 whole entry, the tested form may be a part): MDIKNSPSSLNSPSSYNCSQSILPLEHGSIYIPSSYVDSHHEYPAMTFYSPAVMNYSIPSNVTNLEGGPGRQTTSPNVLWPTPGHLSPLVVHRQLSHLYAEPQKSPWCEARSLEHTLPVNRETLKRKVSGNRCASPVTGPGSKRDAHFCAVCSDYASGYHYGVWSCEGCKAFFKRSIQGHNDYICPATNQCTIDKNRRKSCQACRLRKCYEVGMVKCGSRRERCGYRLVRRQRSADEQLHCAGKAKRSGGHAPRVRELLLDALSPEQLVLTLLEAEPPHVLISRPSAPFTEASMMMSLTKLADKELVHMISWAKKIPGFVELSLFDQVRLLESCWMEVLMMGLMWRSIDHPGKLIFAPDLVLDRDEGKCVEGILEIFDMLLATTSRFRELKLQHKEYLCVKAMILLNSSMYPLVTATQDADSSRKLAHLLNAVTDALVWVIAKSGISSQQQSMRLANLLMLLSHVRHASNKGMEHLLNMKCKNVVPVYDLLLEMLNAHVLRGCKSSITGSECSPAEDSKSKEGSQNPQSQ

Compound	RBA [1]	RBA [2]	Ratio [3]	pIC50 [4]	Efficacy [5]	pIC50 [6]	pIC50 [7]	Efficacy [8]	pEC50 [9]	pEC50 [10]	Activity [11]
Oc1ccc(-c2ccc(-c3ccc(OCCN4CCCC4)cc3Cl)[se]2)c(Cl)c1	4.59%	23.6%	0.19	6.38	49.4%	6.52	5.11	–	–	–	–
Cc1cc(O)ccc1-c1ccc(-c2ccc(OCCN3CCCC3)cc2C)[se]1	1.96%	0.58%	3.37	6.06	4.6%	6.84	4.27	72.3%	6.62	–	–
Cc1cc(O)ccc1-c1ccc(-c2ccc(O)cc2C)[se]1	5.6%	11.1%	–	–	–	–	–	–	–	–	–
Oc1ccc(-c2c[se]cc2-c2ccc(OCCN3CCCC3)cc2Cl)c(Cl)c1	< 0.1%	23.3%	< 0.1	6.11	68.1%	5.94	4.96	–	–	–	–
Cc1cc(O)ccc1-c1cc(-c2ccc(OCCN3CCCC3)cc2)c(-c2ccc(O)cc2C)[se]1	13.8%	3.4%	4.06	7.89	170%	7.80	5.15	–	–	–	–
Cc1cc(-c2c[se]cc2-c2ccc(OCCN3CCCCC3)c(C)c2)ccc1O	< 0.1%	< 0.1%	–	–	30.3%	6.38	< 4.00	–	–	6.14	–
Oc1ccc(-c2c[se]cc2-c2ccc(OCCN3CCCCC3)cc2Cl)c(Cl)c1	5.38%	18.4%	0.29	6.38	37.7%	6.48	4.85	–	–	–	–
Oc1ccc(-c2ccc(-c3ccc(O)cc3F)[se]2)c(F)c1	5.9%	24.3%	–	–	–	–	–	–	–	–	–
Oc1ccc(-c2ccc(-c3ccc(OCCN4CCCCC4)cc3Cl)[se]2)c(Cl)c1	< 0.1%	< 0.1%	–	–	24.9%	5.53	< 4.00	–	–	6.04	–
Oc1ccc(-c2c[se]cc2-c2ccc(OCCN3CCCCC3)c(F)c2)cc1F	4.82%	15.3%	0.32	7.16	45%	6.27	4.81	–	–	–	–
Oc1ccc(-c2ccc(-c3ccc(OCCN4CCCC4)cc3F)[se]2)c(F)c1	0.76%	< 0.1%	> 10	–	92.1%	5.95	< 4.00	–	–	6.87	–
Oc1ccc(-c2c[se]cc2-c2ccc(OCCN3CCCCC3)cc2)cc1	7.58%	2.35%	3.3	5.80	22.8%	6.35	5.09	53.5%	5.94	–	inactive
Cc1cc(O)ccc1-c1c[se]cc1-c1ccc(OCCN2CCCC2)cc1C	1.65%	0.46%	3.6	6.75	66.7%	7.37	4.78	–	–	–	–
Oc1ccc(-c2cc(-c3ccc(OCCN4CCCCC4)cc3)c(-c3ccc(O)cc3)[se]2)cc1	4.59%	< 0.1%	> 10	6.11	33.8%	5.27	5.15	–	–	5.74	–
Oc1ccc(-c2c[se]cc2-c2ccc(OCCN3CCCC3)cc2)cc1	2.06%	5.92%	0.35	–	46.7%	6.99	< 4.00	–	–	6.00	–
Oc1ccc(-c2ccc(-c3ccc(OCCN4CCCCC4)cc3F)[se]2)c(F)c1	6.89%	0.63%	10.9	–	75.4%	5.71	< 4.00	–	–	6.69	–
Oc1ccc(-c2ccc(-c3ccc(OCCN4CCCC4)cc3)[se]2)cc1	12.4%	1.02%	12.2	5.92	83.9%	5.90	5.24	–	–	6.66	inactive
Oc1ccc(-c2c[se]cc2-c2ccc(O)c(F)c2)cc1F	0.58%	1.56%	–	–	–	–	–	–	–	–	–
Oc1ccc(-c2ccc(-c3ccc(O)cc3Cl)[se]2)c(Cl)c1	6.11%	12.7%	0.48	–	–	–	–	–	–	–	–
Cc1cc(O)ccc1-c1c[se]cc1-c1ccc(O)cc1C	0.27%	6.7%	–	–	–	–	–	–	–	–	–
Oc1ccc(-c2ccc(-c3ccc(O)cc3)[se]2)cc1	0.61%	2.87%	–	–	–	–	–	–	–	–	–
Cc1cc(O)ccc1-c1c[se]cc1-c1ccc(OCCN2CCCCC2)cc1C	0.56%	10.2%	0.05	6.63	43.4%	5.87	4.80	–	–	6.80	–
Oc1ccc(-c2c[se]cc2-c2ccc(O)cc2)cc1	0.32%	2.01%	–	–	–	–	–	–	–	–	–
Cc1cc(-c2c[se]cc2-c2ccc(OCCN3CCCC3)c(C)c2)ccc1O	2.03%	5.92%	0.34	6.08	34.1%	8.30	4.89	20.8%	–	6.94	–
Cc1cc(-c2c[se]cc2-c2ccc(O)c(C)c2)ccc1O	0.71%	0.62%	–	–	–	–	–	–	–	–	–
Oc1ccc(-c2cc(-c3ccc(OCCN4CCCC4)cc3)c(-c3ccc(O)cc3)[se]2)cc1	3.14%	16.7%	0.18	6.01	49.2%	6.32	5.31	–	–	–	inactive
Cc1cc(O)ccc1-c1ccc(-c2ccc(OCCN3CCCCC3)cc2C)[se]1	< 0.1%	0.62%	< 0.1	7.39	78.3%	5.91	4.60	–	–	5.63	–
